Test [1] has as its target T1, Fatty-acid amide hydrolase 1 (Homo sapiens, UniProt O00519).
T1 sequence (O00519 whole entry): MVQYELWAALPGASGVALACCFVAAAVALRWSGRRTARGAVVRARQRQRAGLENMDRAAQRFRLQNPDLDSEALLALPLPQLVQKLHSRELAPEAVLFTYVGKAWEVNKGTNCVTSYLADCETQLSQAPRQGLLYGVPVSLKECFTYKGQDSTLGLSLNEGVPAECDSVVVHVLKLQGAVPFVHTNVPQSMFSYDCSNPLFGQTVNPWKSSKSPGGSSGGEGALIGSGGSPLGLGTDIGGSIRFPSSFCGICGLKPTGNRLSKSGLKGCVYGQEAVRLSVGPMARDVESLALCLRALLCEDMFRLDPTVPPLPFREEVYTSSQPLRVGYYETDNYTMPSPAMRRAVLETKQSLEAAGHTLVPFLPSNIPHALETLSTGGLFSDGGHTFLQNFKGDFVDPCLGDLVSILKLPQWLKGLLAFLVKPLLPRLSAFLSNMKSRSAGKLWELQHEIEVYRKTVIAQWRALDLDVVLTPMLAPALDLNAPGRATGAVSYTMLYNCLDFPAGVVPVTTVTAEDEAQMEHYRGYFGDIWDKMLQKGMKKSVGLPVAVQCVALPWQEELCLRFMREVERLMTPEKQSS
The test is described as follows: Inhibition of human FAAH. An outline of the steps: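 Recombinant human FAAH in Tris-HCl pH 7.4 added on ice to compound or DMSO. [3H]anandamide (2 μM final) in Tris-HCl with 0.1% BSA, 10 min at 37 °C. Stopped on ice with methanol-chloroform 1:1, centrifuged 850g 5 min 4 °C. Released [3H]ethanolamine in aqueous layer counted by scintillation, buffer blanks subtracted.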

The species named for a further test is Homo sapiens. Briefly: Selectivity ratio of IC50 for human FAAH to IC50 for human MGL. An outline of the steps:
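Ratio of IC50 against human FAAH ([3H]anandamide hydrolysis) to IC50 against purified human MGL ([3H]-2-OG hydrolysis), each from three independent experiments in duplicate.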

Test [2] has as its target T2, Monoglyceride lipase (Homo sapiens, UniProt Q99685).
T2 sequence (Q99685 whole entry): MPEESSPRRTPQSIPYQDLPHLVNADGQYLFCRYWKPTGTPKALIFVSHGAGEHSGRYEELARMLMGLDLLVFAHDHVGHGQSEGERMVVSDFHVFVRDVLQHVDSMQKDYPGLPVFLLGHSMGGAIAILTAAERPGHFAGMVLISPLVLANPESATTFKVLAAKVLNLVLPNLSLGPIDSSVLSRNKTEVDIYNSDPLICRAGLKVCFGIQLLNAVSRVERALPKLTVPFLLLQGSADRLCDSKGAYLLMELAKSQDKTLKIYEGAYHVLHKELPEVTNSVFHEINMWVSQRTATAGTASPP
The test is described as follows: Inhibition of human MGL. An outline of the steps:
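Purified recombinant human MGL (5 ng) in 50 mM Tris pH 8.0, 0.1% BSA with compound or DMSO vehicle. [3H]-2-OG (10 μM) hydrolysis run 10 min at 37 °C, stopped with ice-cold methanol-chloroform 1:1. Aqueous-phase radioactivity read by liquid scintillation, no-enzyme blanks subtracted.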

For test [3], the target named is T3, Monoglyceride lipase (Homo sapiens) (UniProt Q99685).
T3 sequence (whole entry): T2 sequence (Q99685 whole entry)
Briefly: Inhibition of [3H]2-OG binding to human MGL at 40 times IC50 treated for 1 hr before addition of 2-OG by liquid scintillation counting.

Test [4] has as its target T3, Monoglyceride lipase (Homo sapiens). Briefly: Displacement of [3H]2-OG from human MGL at 2 uM treated for 30 mins before addition of 2-OG by liquid scintillation counting. In short, it runs like this: (§1)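 Purified recombinant human MGL (5 ng, 50 mM Tris pH 8.0, 0.1% BSA) preincubated with inhibitor (16 μM or 2 μM) at room temperature for 0, 15 or 30 min. Then [3H]-2-OG (10 μM final) added, 10 min at 37 °C. Stopped with ice-cold methanol-chloroform 1:1, centrifuged, aqueous-phase radioactivity counted by liquid scintillation. No-enzyme blanks subtracted. Mean of three experiments in duplicate.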

Test [5] shares this target. The test is described as follows: Displacement of [3H]2-OG from human MGL at 2 uM treated for 15 mins before addition of 2-OG by liquid scintillation counting. An outline of the steps:
as §1
In general terms: Loss of bound radioactivity is the signal in a displacement assay; it reports binding, not function.

Test [6] addresses T2, Monoglyceride lipase. The test is described as follows: Displacement of [3H]2-OG from human MGL by liquid scintillation counting. In short, it runs like this: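 Purified recombinant human MGL (5 ng) in 50 mM Tris pH 8.0, 0.1% BSA with compound or DMSO vehicle. [3H]-2-OG (10 μM) hydrolysis run 10 min at 37 °C, stopped with ice-cold methanol-chloroform 1:1. Aqueous-phase radioactivity read by liquid scintillation, no-enzyme blanks subtracted. IC50 from three independent experiments in duplicate; single-point inhibition at 1 mM where no IC50.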

Test [7] addresses T1, Fatty-acid amide hydrolase 1. Briefly: Displacement of [3H]ethanolamine from human recombinant FAAH by liquid scintillation counting. An outline of the steps:
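Recombinant human FAAH in Tris-HCl pH 7.4 added on ice to compound or DMSO. [3H]anandamide (2 μM final) in Tris-HCl with 0.1% BSA, 10 min at 37 °C. Stopped on ice with methanol-chloroform 1:1, centrifuged 850g 5 min 4 °C. Released [3H]ethanolamine in aqueous layer counted by scintillation, buffer blanks subtracted. Three independent experiments in duplicate; 1 mM single-point where no IC50.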

The target of test [8] is T3, Monoglyceride lipase (Homo sapiens). Briefly: Displacement of [3H]2-OG from human MGL at 16 uM treated for 15 mins before addition of 2-OG by liquid scintillation counting. An outline of the steps: as §1
For test [9] the target is unchanged. The test is described as follows: Displacement of [3H]2-OG from human MGL at 16 uM treated for 30 mins before addition of 2-OG by liquid scintillation counting. In short, it runs like this:
as §1

Test [10] has the same target. The test is described as follows: Inhibition of [3H]2-OG binding to human MGL at 20 times IC50 treated for 1 hr before addition of 2-OG by liquid scintillation counting.

The source made the active and inactive calls. The rule behind the calls is not given here.

The IC50 is the concentration that inhibits the measured activity by half. Turning to `O=C(Nc1cccc(-c2ccccc2)c1)OC1CCCCC1`, it took 5.65 µM to reach half-maximal inhibition in test [1] (IC50). Moreover, the Ratio IC50 in the test filed under Homo sapiens came to 0.57.

For orientation: inhibition means the drop in the measured response relative to a control, in per cent. Read a high inhibition as a strong effect. Take `CCCCC/C=C\C/C=C\C/C=C\C/C=C\CCCCN1C(=O)C=CC1=O`: the IC50 was determined as 1.12 µM against Monoglyceride lipase [2] and 2.18 µM in test [1]. In addition, the inhibition in test [3] is 69%. In the test filed under Homo sapiens, the Ratio IC50 worked out at 1.95.

For the compound `O=C1C=CC(=O)N1Cc1ccc(CN2C(=O)C=CC2=O)cc1`, the outcome in test [4] and in test [5] was Active. Also, the IC50 on Monoglyceride lipase [6] was 1.7 µM; in test [7], 16.6 µM. The compound also yielded an inhibition in test [3] of 69%. The Ratio IC50 in the test listed under Homo sapiens is 10.

In the case of `O=C1C=CC(=O)N1c1ccccc1`, the result in test [8] and in [9] was Active. Moreover, the values for the IC50 (at Monoglyceride lipase [6]; in test [7]) were 15.9 µM and 229 µM, respectively.

Turning to `CCCCC/C=C\C/C=C\C/C=C\C/C=C\CCCC(=O)C(F)(F)F` [ARACHIDONYL TRIFLUOROMETHYLKETONE], in test [10], the inhibition came out at 26%. The compound further had an IC50 against Monoglyceride lipase [2] of 6.31 µM. The Ratio IC50 in the test listed under Homo sapiens is 0.002.

Source of the values: ChEMBL document CHEMBL1154772, “Synthesis and in vitro evaluation of N-substituted maleimide derivatives as selective monoglyceride lipase inhibitors” (J Med Chem, 2009).
